Assays:
Details in all cases: stereoisomer not certain
OR4F3 (Homo sapiens) = OR4F3 (Homo sapiens) (UniProt Q6IEY1)
Summary of the method: (§1)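 Each receptor–molecule pair is labelled responsive or non-responsive (inactive) according to whether the original authors judged the measured signal statistically different from baseline. The data were taken from the main text and supplementary material of published papers and checked for typos and inconsistencies. Assay methods differed by source, with transient luciferase assays in mammalian cell lines being common.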

OR4F4 (Homo sapiens) = OR4F4 (Homo sapiens) (UniProt Q96R69)
Sequence of OR4F4 (Homo sapiens) (Q96R69 whole entry): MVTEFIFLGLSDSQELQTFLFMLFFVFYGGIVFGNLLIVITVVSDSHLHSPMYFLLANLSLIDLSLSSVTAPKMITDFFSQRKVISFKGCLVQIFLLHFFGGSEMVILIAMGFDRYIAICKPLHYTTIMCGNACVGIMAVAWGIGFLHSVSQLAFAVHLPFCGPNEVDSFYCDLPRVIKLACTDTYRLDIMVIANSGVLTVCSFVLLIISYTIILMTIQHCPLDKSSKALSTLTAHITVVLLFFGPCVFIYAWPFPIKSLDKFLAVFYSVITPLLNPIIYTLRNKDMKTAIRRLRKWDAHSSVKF
Summary of the method: as §1

OR4F5 (Homo sapiens) = OR4F5 (Homo sapiens) (UniProt Q8NH21)
Sequence of OR4F5 (Homo sapiens) (Q8NH21 whole entry): as the sequence (Q96R69 whole entry) above, with A141T, P160L, C221R, R293Q counted along it
Summary of the method: as §1

OR4F6 (Homo sapiens) = OR4F6 (Homo sapiens) (UniProt Q8NGB9)
Sequence of OR4F6 (Homo sapiens) (Q8NGB9 whole entry): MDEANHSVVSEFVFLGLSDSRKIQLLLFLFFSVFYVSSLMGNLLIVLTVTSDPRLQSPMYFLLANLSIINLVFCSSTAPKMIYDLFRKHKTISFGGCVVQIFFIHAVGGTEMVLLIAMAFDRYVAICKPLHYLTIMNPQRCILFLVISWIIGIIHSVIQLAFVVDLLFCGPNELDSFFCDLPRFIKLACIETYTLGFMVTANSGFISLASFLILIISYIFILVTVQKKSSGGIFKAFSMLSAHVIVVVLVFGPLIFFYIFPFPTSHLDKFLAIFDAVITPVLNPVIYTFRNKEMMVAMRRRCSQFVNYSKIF
Summary of the method: as §1

OR4K1 (Homo sapiens) = OR4K1 (Homo sapiens) (UniProt Q8NGD4)
Sequence of OR4K1 (Homo sapiens) (Q8NGD4 whole entry): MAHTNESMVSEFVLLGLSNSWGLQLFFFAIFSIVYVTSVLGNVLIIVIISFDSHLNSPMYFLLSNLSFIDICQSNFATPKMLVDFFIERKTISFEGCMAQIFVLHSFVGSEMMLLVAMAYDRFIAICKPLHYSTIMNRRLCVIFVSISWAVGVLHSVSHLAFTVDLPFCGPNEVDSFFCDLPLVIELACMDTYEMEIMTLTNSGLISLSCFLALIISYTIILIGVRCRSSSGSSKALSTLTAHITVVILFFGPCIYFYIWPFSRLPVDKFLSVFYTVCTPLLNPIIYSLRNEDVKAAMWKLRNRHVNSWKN
Summary of the method: as §1

OR4K13 (Homo sapiens) = OR4K13 (Homo sapiens) (UniProt Q8NH42)
Sequence of OR4K13 (Homo sapiens) (Q8NH42 whole entry): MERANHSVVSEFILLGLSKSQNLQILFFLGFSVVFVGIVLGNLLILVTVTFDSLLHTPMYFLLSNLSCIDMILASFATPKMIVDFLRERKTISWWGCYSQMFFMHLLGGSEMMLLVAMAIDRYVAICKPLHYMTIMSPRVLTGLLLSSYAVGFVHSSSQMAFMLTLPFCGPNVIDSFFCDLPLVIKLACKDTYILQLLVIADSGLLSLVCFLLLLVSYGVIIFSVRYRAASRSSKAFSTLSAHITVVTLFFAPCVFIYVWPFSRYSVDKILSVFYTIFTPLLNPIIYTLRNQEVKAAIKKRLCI
Summary of the method: as §1

OR4K14 (Homo sapiens) = OR4K14 (Homo sapiens) (UniProt Q8NGD5)
Sequence of OR4K14 (Homo sapiens) (Q8NGD5 whole entry): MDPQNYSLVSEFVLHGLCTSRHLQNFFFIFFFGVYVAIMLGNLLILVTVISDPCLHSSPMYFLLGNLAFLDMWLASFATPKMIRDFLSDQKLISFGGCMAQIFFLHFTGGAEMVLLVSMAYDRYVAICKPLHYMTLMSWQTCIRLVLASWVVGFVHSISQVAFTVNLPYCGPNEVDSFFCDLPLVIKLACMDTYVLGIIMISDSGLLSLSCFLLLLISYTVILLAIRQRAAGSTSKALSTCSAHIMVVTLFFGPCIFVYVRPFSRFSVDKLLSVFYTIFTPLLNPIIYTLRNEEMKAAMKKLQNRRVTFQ
Summary of the method: as §1

OR4K15 (Homo sapiens) = OR4K15 (Homo sapiens) (UniProt Q8NH41)
Sequence of OR4K15 (Homo sapiens) (Q8NH41 whole entry): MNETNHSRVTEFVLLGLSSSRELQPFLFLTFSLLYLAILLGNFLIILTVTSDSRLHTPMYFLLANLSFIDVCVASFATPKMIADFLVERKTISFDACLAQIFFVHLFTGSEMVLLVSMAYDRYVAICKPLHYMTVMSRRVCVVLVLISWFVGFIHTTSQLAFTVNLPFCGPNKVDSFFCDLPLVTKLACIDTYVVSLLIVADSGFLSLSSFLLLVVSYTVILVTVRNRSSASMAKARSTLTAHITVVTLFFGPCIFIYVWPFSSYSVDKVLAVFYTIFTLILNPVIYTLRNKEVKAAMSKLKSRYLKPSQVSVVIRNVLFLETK
Summary of the method: as §1

OR4K17 (Homo sapiens) = OR4K17 (Homo sapiens) (UniProt Q8NGC6)
Sequence of OR4K17 (Homo sapiens) (Q8NGC6 as listed by the source): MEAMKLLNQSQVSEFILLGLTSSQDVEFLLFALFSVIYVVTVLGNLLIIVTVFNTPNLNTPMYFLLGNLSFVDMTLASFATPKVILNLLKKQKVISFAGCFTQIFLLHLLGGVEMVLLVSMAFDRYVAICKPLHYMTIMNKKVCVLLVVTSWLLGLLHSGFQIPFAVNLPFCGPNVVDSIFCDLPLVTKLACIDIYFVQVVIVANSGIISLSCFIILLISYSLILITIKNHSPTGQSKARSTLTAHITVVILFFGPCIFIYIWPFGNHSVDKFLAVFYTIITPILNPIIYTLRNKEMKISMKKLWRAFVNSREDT
Summary of the method: as §1

OR4K2 (Homo sapiens) = OR4K2 (Homo sapiens) (UniProt Q8NGD2)
Sequence of OR4K2 (Homo sapiens) (Q8NGD2 whole entry): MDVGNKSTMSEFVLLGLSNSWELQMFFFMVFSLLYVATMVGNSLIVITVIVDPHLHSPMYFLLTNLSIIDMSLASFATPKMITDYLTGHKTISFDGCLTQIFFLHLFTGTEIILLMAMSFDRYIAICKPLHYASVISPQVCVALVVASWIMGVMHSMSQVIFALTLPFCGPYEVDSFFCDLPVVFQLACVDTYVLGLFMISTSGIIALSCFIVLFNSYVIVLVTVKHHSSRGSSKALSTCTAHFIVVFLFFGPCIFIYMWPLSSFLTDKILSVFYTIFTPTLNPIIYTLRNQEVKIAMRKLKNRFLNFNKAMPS
Summary of the method: as §1

OR4K3 (Homo sapiens) = OR4K3 (Homo sapiens) (UniProt Q96R72)
Summary of the method: as §1

OR4K5 (Homo sapiens) = OR4K5 (Homo sapiens) (UniProt Q8NGD3)
Sequence of OR4K5 (Homo sapiens) (Q8NGD3 whole entry): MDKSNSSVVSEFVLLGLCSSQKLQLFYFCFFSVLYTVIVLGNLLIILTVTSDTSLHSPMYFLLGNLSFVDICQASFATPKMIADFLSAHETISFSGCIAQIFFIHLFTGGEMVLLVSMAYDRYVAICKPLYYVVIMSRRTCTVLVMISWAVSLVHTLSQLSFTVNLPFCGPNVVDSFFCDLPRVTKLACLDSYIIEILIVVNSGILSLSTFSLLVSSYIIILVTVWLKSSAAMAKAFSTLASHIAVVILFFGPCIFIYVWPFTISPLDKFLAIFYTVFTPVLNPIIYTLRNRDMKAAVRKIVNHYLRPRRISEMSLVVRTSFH
Summary of the method: as §1

OR4L1 (Homo sapiens) = OR4L1 (Homo sapiens) (UniProt Q8NH43)
Sequence of OR4L1 (Homo sapiens) (Q8NH43 whole entry): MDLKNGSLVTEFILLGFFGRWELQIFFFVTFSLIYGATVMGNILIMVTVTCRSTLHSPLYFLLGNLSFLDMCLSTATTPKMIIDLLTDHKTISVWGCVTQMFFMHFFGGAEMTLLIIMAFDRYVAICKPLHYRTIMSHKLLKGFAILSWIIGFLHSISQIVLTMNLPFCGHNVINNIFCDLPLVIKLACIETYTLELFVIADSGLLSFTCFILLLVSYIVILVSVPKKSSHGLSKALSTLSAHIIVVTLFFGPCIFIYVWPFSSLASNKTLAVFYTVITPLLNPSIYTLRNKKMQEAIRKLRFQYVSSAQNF
Summary of the method: as §1

OR4M1 (Homo sapiens) = OR4M1 (Homo sapiens) (UniProt Q8NGD0)
Sequence of OR4M1 (Homo sapiens) (Q8NGD0 whole entry): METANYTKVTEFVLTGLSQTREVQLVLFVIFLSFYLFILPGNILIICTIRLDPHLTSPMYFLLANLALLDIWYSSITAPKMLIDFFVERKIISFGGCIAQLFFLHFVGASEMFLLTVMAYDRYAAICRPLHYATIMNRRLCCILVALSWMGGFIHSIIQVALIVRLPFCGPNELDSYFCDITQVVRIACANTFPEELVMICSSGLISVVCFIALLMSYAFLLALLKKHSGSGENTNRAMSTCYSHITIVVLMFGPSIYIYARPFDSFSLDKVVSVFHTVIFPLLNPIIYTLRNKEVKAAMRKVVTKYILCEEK
Summary of the method: as §1

OR4F5 T141A Q293R = test system: OR4F5 T141A Q293R
Summary of the method: as §1

OR4K1 R304H = test system: OR4K1 R304H
Sequence of OR4K1 R304H (as listed by the source, stated change not applied): as the sequence (Q8NGD4 whole entry) above, with R304H counted along it
Summary of the method: as §1

OR4K2 = test system: OR4K2
Summary of the method: as §1

OR4KF = test system: OR4KF
Summary of the method: as §1

OR4KH = test system: OR4KH
Sequence of OR4KH (as listed by the source): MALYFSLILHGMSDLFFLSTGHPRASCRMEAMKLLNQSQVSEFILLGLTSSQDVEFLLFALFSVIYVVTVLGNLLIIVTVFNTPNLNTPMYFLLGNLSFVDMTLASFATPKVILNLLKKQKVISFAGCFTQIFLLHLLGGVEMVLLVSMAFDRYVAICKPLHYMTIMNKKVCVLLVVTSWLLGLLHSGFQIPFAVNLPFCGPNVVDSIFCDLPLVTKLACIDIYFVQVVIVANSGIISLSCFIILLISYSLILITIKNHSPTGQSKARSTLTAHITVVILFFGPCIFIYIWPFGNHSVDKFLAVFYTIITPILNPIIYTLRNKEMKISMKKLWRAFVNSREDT
Summary of the method: as §1

OR4L1 = test system: OR4L1
Summary of the method: as §1

Measured: odorant receptor agonist call;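 also: active if original authors judged signal statistically different from baseline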

Sequence of OR4F3 (Homo sapiens) (Q6IEY1 whole entry): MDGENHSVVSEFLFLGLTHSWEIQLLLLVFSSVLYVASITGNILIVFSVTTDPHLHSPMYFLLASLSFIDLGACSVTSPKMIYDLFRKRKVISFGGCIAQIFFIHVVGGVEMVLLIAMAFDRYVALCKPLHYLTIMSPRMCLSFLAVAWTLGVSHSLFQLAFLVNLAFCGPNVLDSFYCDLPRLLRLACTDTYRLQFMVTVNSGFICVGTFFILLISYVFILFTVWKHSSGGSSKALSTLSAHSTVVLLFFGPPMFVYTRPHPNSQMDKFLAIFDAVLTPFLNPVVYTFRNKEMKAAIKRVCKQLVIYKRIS

Cc1c([N+](=O)[O-])c(C)c([N+](=O)[O-])c(C(C)(C)C)c1[N+](=O)[O-]
not listed: OR4F5 T141A Q293R | OR4K1 R304H | OR4K2 | OR4KF | OR4KH | OR4L1
inactive: all other assays above

C=CCOC(=O)Cc1ccccc1
not listed: OR4K15 (Homo sapiens) | OR4K17 (Homo sapiens) | OR4K3 (Homo sapiens)
inactive: all other assays above

From the M2OR odorant receptor database
